The values below come from ChEMBL document CHEMBL1137731, “Cytotoxicity and TOP1-targeting activity of 8- and 9-amino derivatives of 5-butyl- and 5-(2-N,N-dimethylamino)ethyl-5H-dibenzo[c,h][1,6]naphthyridin-6-ones” (Eur J Med Chem, 2009).

A short description of experiment [1]: Cytotoxicity against human KB3-1 cells by MTT method. As to conditions: KB 3-1. The experiment is classed as functional, cell-based.
Experiment [2] can be described thus: Cytotoxicity against multidrug resistant human KBH5.0 cells overexpressing BCRP by MTT method. The experiment is classed as functional, cell-based. As to conditions: KBH5.0 cell.
Experiment [3] is described as follows: Cytotoxicity against multidrug resistant human KBV1 cells overexpressing MDR1 by MTT method. The conditions noted are these: KB-V1. The experiment is classed as functional, cell-based.
The next experiment is filed under the species Homo sapiens. Briefly: Inhibition of human recombinant topoisomerase 1 expressed in Escherichia coli assessed as drug level causing 10% mediated DNA cleavage relative to topotecan. In outline:
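Recombinant human TOP1, expressed in E. coli as a T7-system fusion protein, was incubated with drug and 3′-end-labelled plasmid YepG for 30 min at room temperature. Reactions were stopped with SDS and proteinase K (1 h, 37 °C), alkali-denatured, and run on a neutral agarose gel. The read-out was the concentration giving 10% cleavage, expressed relative to topotecan set at 1.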

The subject of a further experiment is RPMI8402 (human). Briefly: Cytotoxicity against human RPMI8402 cells by MTT method. As to conditions: RPMI-8402.
A further experiment concerns P388. Description: Cytotoxicity against mouse P388 cells by MTT method. The experiment is classed as functional, cell-based. In outline:
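MTT assay with P388 mouse leukaemia cells grown in suspension at 37 °C, 5% CO2, in RPMI with 10% heat-inactivated FBS, 2 mM L-glutamine and penicillin/streptomycin. Cells were exposed continuously to varying drug concentrations for 4 days, with a drug-free control, and MTT was read at day 4. The IC50 came from at least two assays, each in six replicate wells.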

`CN(C)CCn1c(=O)c2ccc(N)cc2c2cnc3cc4c(cc3c21)OCO4`: the half-maximal inhibitory concentration (IC50) in experiment [1] is 130 nM; in experiment [2], 150 nM; in experiment [3], 130 nM; in the experiment on RPMI8402 (human), 33 nM; in the experiment on P388 it was 28 nM. Also, the Activity in the experiment listed under Homo sapiens turned out to be 0.5.
For `CCCCn1c(=O)c2ccc(NCCN(C)C)cc2c2cnc3cc4c(cc3c21)OCO4`, the IC50 in experiment [1] is 3000 nM; in experiment [2], 3500 nM; in experiment [3] it was 4500 nM; in the experiment with RPMI8402 (human), 1800 nM; with P388, 1800 nM. For the same compound, in the experiment filed under Homo sapiens, the Activity was greater than 20.
Consider `CN(C)CCn1c(=O)c2ccc([N+](=O)[O-])cc2c2cnc3cc4c(cc3c21)OCO4`, for which the half-inhibitory concentration (IC50) in experiment [1] amounted to 5 nM; in experiment [2], 5 nM; in experiment [3], 4 nM; in the experiment with RPMI8402 (human), 2 nM; in the experiment with P388, 5 nM. In addition, the Activity in the experiment filed under Homo sapiens stood at 0.1.
For `CCCCn1c(=O)c2cc(NC(=O)CN(C)C)ccc2c2cnc3cc4c(cc3c21)OCO4`, the 50% inhibitory concentration (IC50) in experiment [1] came to 1500 nM; in experiment [2], 1600 nM; in experiment [3] it was 2600 nM; in the experiment on RPMI8402 (human), 330 nM; with P388, 250 nM. In addition, the Activity in the experiment listed under Homo sapiens was greater than 20.
Consider `CN(C)CCn1c(=O)c2ccc(NC(=O)CN(C)C)cc2c2cnc3cc4c(cc3c21)OCO4`, for which the IC50 in experiment [1] turned out to be 36 nM; in experiment [2] it was 120 nM; in experiment [3], 190 nM; in the experiment on RPMI8402 (human) it was 35 nM; with P388, 35 nM. For the same compound, the Activity in the experiment listed under Homo sapiens was greater than 20.
For the compound `CC[C@@]1(O)C(=O)OCc2c1cc1n(c2=O)Cc2cc3c(CN(C)C)c(O)ccc3nc2-1` [TOPOTECAN], the 50% inhibitory concentration (IC50) stood at 40 nM in experiment [1]; 440 nM in experiment [2]; 440 nM in experiment [3]; 21 nM in the experiment with RPMI8402 (human); 45 nM with P388.
On to `CN(C)CCNc1ccc2c(c1)c(=O)n(CCN(C)C)c1c3cc4c(cc3ncc21)OCO4`, for which the IC50 in experiment [1] is 50 nM; in experiment [2], 300 nM; in experiment [3], 410 nM; in the experiment on RPMI8402 (human), 120 nM; in the experiment on P388, 40 nM. In the experiment filed under Homo sapiens, the Activity is greater than 20.
Consider `CCCCn1c(=O)c2ccc(NC(=O)CN(C)C)cc2c2cnc3cc4c(cc3c21)OCO4`, for which the IC50 worked out at 900 nM in experiment [1]; 1900 nM in experiment [2]; 2000 nM in experiment [3]; 300 nM in the experiment on RPMI8402 (human); 600 nM with P388. In addition, the Activity in the experiment listed under Homo sapiens is greater than 20.
With `CN(C)CCn1c(=O)c2cc(N)ccc2c2cnc3cc4c(cc3c21)OCO4`, the concentration for half-maximal inhibition (IC50) in experiment [1] is 230 nM; in experiment [2], 330 nM; in experiment [3] it was 280 nM; with RPMI8402 (human), 90 nM; in the experiment with P388 it was 40 nM. The Activity in the experiment filed under Homo sapiens came out at 8.
As for `CN(C)CCNc1ccc2c(=O)n(CCN(C)C)c3c4cc5c(cc4ncc3c2c1)OCO5`, the IC50 in experiment [1] worked out at 120 nM; in experiment [2], 320 nM; in experiment [3], 550 nM; in the experiment with RPMI8402 (human) it was 850 nM; with P388, 60 nM. In the experiment filed under Homo sapiens, the Activity is greater than 20.
Turning to `CCCCn1c(=O)c2ccc(N)cc2c2cnc3cc4c(cc3c21)OCO4`, the IC50 was 5800 nM in experiment [1]; 3500 nM in experiment [2]; 2500 nM in experiment [3]; 3500 nM in the experiment with RPMI8402 (human); 6000 nM in the experiment on P388. Also, in the experiment filed under Homo sapiens, the Activity is greater than 20.
For the compound `CN(C)CCn1c(=O)c2cc([N+](=O)[O-])ccc2c2cnc3cc4c(cc3c21)OCO4`, the concentration for half-maximal inhibition (IC50) in experiment [1] came out at 26 nM; in experiment [2], 25 nM; in experiment [3], 25 nM; with RPMI8402 (human), 5 nM; with P388, 9 nM. Further, the Activity in the experiment filed under Homo sapiens was found to be 0.2.
Consider `CCCCn1c(=O)c2cc([N+](=O)[O-])ccc2c2cnc3cc4c(cc3c21)OCO4`, for which the IC50 in experiment [1] was 400 nM; in experiment [2] it was 500 nM; in experiment [3] it was 300 nM; in the experiment on RPMI8402 (human), 2400 nM; in the experiment on P388, 150 nM. Also, the Activity in the experiment filed under Homo sapiens is greater than 10.
For the compound `CC[C@@]1(O)C(=O)OCc2c1cc1n(c2=O)Cc2cc3ccccc3nc2-1` [CAMPTOTHECIN], in the experiment filed under Homo sapiens, the Activity turned out to be 0.2. For the same compound, the 50% inhibitory concentration (IC50) with RPMI8402 (human) was found to be 6 nM; in the experiment on P388 it was 14 nM.
Regarding `CCCCn1c(=O)c2cc(N)ccc2c2cnc3cc4c(cc3c21)OCO4`, the concentration for half-maximal inhibition (IC50) is 3200 nM in experiment [1]; 3500 nM in experiment [2]; 2500 nM in experiment [3]; 1250 nM in the experiment with RPMI8402 (human); 280 nM in the experiment on P388. For the same compound, the Activity in the experiment filed under Homo sapiens was greater than 20.
For `CCCCn1c(=O)c2ccc([N+](=O)[O-])cc2c2cnc3cc4c(cc3c21)OCO4`, the IC50 in experiment [1] was found to be 310 nM; in experiment [2], 360 nM; in experiment [3], 850 nM; in the experiment with RPMI8402 (human), 480 nM; in the experiment with P388 it was 700 nM. Further, the Activity in the experiment listed under Homo sapiens is greater than 10.
In the case of `CCCCn1c(=O)c2cc(NCCN(C)C)ccc2c2cnc3cc4c(cc3c21)OCO4`, the IC50 in experiment [1] is 1700 nM; in experiment [2] it was 1700 nM; in experiment [3], 3200 nM; in the experiment on RPMI8402 (human), 1570 nM; with P388, 780 nM. The Activity in the experiment filed under Homo sapiens is greater than 20.
As for `CN(C)CCn1c(=O)c2cc(NC(=O)CN(C)C)ccc2c2cnc3cc4c(cc3c21)OCO4`, the half-maximal inhibitory concentration (IC50) came to 180 nM in experiment [1]; 240 nM in experiment [2]; 600 nM in experiment [3]; 120 nM with RPMI8402 (human); 100 nM in the experiment with P388. In the experiment listed under Homo sapiens, the Activity was greater than 20.
